ChEMBL document CHEMBL4152256, “Structure-activity relationship of new antimalarial 1-aryl-3-susbtituted propanol derivatives: Synthesis, preliminary toxicity profiling, parasite life cycle stage studies, target exploration, and targeted delivery” (Eur J Med Chem, 2018)

How the values were obtained:
[1] = Genotoxicity in Salmonella typhimurium TA1535 harboring pSK1002 assessed as umu gene induction at 0.016 mg/ml in absence of Sprague-Dawley rat liver S9 fraction after by SOS/umu assay relative to control; format: toxicity, organism-based; details: salmonella enterica subsp. enterica serovar typhimurium, read-out: FC
[2] = Genotoxicity in Salmonella typhimurium TA1535 harboring pSK1002 assessed as survival at 0.004 mg/ml in absence of Sprague-Dawley rat liver S9 fraction after by SOS/umu assay relative to control; format: toxicity, organism-based; details: salmonella enterica subsp. enterica serovar typhimurium, read-out: Survival
[3] = Genotoxicity in Salmonella typhimurium TA1535 harboring pSK1002 assessed as umu gene induction at 0.004 mg/ml in presence of Sprague-Dawley rat liver S9 fraction after by SOS/umu assay relative to control; format: toxicity, organism-based; details: salmonella enterica subsp. enterica serovar typhimurium, read-out: FC
[4] = Genotoxicity in Salmonella typhimurium TA1535 harboring pSK1002 assessed as umu gene induction at 0.004 mg/ml in absence of Sprague-Dawley rat liver S9 fraction after by SOS/umu assay relative to control; format: toxicity, organism-based; details: salmonella enterica subsp. enterica serovar typhimurium, read-out: FC
[5] = Genotoxicity in Salmonella typhimurium TA1535 harboring pSK1002 assessed as survival at 0.001 mg/ml in presence of Sprague-Dawley rat liver S9 fraction after by SOS/umu assay relative to control; format: toxicity, organism-based; details: salmonella enterica subsp. enterica serovar typhimurium, read-out: Survival
[6] = Genotoxicity in Salmonella typhimurium TA1535 harboring pSK1002 assessed as survival at 0.063 mg/ml in presence of Sprague-Dawley rat liver S9 fraction after by SOS/umu assay relative to control; format: toxicity, organism-based; details: salmonella enterica subsp. enterica serovar typhimurium, read-out: Survival
[7] = Genotoxicity in Salmonella typhimurium TA1535 harboring pSK1002 assessed as survival at 0.002 mg/ml in presence of Sprague-Dawley rat liver S9 fraction after by SOS/umu assay relative to control; format: toxicity, organism-based; details: salmonella enterica subsp. enterica serovar typhimurium, read-out: Survival
[8] = Genotoxicity in Salmonella typhimurium TA1535 harboring pSK1002 assessed as umu gene induction at 0.001 mg/ml in presence of Sprague-Dawley rat liver S9 fraction after by SOS/umu assay relative to control; format: toxicity, organism-based; details: salmonella enterica subsp. enterica serovar typhimurium, read-out: FC
[9] = Genotoxicity in Salmonella typhimurium TA1535 harboring pSK1002 assessed as umu gene induction at 0.016 mg/ml in presence of Sprague-Dawley rat liver S9 fraction after by SOS/umu assay relative to control; format: toxicity, organism-based; details: salmonella enterica subsp. enterica serovar typhimurium, read-out: FC
[10] = system: Plasmodium falciparum; experiment: Antiplasmodial activity against chloroquine-sensitive Plasmodium falciparum 3D7 by [3H]-hypoxanthine incorporation assay; format: functional, organism-based; details: Plasmodium falciparum, 3D7
In short: (§1)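 Blood-stage P. falciparum 3D7 and FCR-3 were tested by a modified [3H]-hypoxanthine incorporation assay. Chloroquine was the reference in all runs.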

[11] = Genotoxicity in Salmonella typhimurium TA1535 harboring pSK1002 assessed as umu gene induction at 0.125 mg/ml in absence of Sprague-Dawley rat liver S9 fraction after by SOS/umu assay relative to control; format: toxicity, organism-based; details: salmonella enterica subsp. enterica serovar typhimurium, read-out: FC
[12] = Genotoxicity in Salmonella typhimurium TA1535 harboring pSK1002 assessed as survival at 0.008 mg/ml in absence of Sprague-Dawley rat liver S9 fraction after by SOS/umu assay relative to control; format: toxicity, organism-based; details: salmonella enterica subsp. enterica serovar typhimurium, read-out: Survival
[13] = Genotoxicity in Salmonella typhimurium TA1535 harboring pSK1002 assessed as umu gene induction at 0.063 mg/ml in absence of Sprague-Dawley rat liver S9 fraction after by SOS/umu assay relative to control; format: toxicity, organism-based; details: salmonella enterica subsp. enterica serovar typhimurium, read-out: FC
[14] = Genotoxicity in Salmonella typhimurium TA1535 harboring pSK1002 assessed as umu gene induction at 0.002 mg/ml in absence of Sprague-Dawley rat liver S9 fraction after by SOS/umu assay relative to control; format: toxicity, organism-based; details: salmonella enterica subsp. enterica serovar typhimurium, read-out: FC
[15] = Genotoxicity in Salmonella typhimurium TA1535 harboring pSK1002 assessed as survival at 0.016 mg/ml in presence of Sprague-Dawley rat liver S9 fraction after by SOS/umu assay relative to control; format: toxicity, organism-based; details: salmonella enterica subsp. enterica serovar typhimurium, read-out: Survival
[16] = Genotoxicity in Salmonella typhimurium TA1535 harboring pSK1002 assessed as umu gene induction at 0.001 mg/ml in absence of Sprague-Dawley rat liver S9 fraction after by SOS/umu assay relative to control; format: toxicity, organism-based; details: salmonella enterica subsp. enterica serovar typhimurium, read-out: FC
[17] = Genotoxicity in Salmonella typhimurium TA1535 harboring pSK1002 assessed as umu gene induction at 0.008 mg/ml in presence of Sprague-Dawley rat liver S9 fraction after by SOS/umu assay relative to control; format: toxicity, organism-based; details: salmonella enterica subsp. enterica serovar typhimurium, read-out: FC
[18] = Genotoxicity in Salmonella typhimurium TA1535 harboring pSK1002 assessed as survival at 0.004 mg/ml in presence of Sprague-Dawley rat liver S9 fraction after by SOS/umu assay relative to control; format: toxicity, organism-based; details: salmonella enterica subsp. enterica serovar typhimurium, read-out: Survival
[19] = Genotoxicity in Salmonella typhimurium TA1535 harboring pSK1002 assessed as survival at 0.008 mg/ml in presence of Sprague-Dawley rat liver S9 fraction after by SOS/umu assay relative to control; format: toxicity, organism-based; details: salmonella enterica subsp. enterica serovar typhimurium, read-out: Survival
[20] = Genotoxicity in Salmonella typhimurium TA1535 harboring pSK1002 assessed as survival at 0.002 mg/ml in absence of Sprague-Dawley rat liver S9 fraction after by SOS/umu assay relative to control; format: toxicity, organism-based; details: salmonella enterica subsp. enterica serovar typhimurium, read-out: Survival
[21] = Genotoxicity in Salmonella typhimurium TA1535 harboring pSK1002 assessed as umu gene induction at 0.063 mg/ml in presence of Sprague-Dawley rat liver S9 fraction after by SOS/umu assay relative to control; format: toxicity, organism-based; details: salmonella enterica subsp. enterica serovar typhimurium, read-out: FC
[22] = Genotoxicity in Salmonella typhimurium TA1535 harboring pSK1002 assessed as survival at 0.125 mg/ml in absence of Sprague-Dawley rat liver S9 fraction after by SOS/umu assay relative to control; format: toxicity, organism-based; details: salmonella enterica subsp. enterica serovar typhimurium, read-out: Survival
[23] = system: Plasmodium falciparum; experiment: Antiplasmodial activity against multidrug-resistant Plasmodium falciparum FCR-3 by [3H]-hypoxanthine incorporation assay; format: functional, organism-based, FCR-3/Gambia; details: Plasmodium falciparum, FCR-3/Gambia; in short: as §1
[24] = Genotoxicity in Salmonella typhimurium TA1535 harboring pSK1002 assessed as survival at 0.125 mg/ml in presence of Sprague-Dawley rat liver S9 fraction after by SOS/umu assay relative to control; format: toxicity, organism-based; details: salmonella enterica subsp. enterica serovar typhimurium, read-out: Survival
[25] = Genotoxicity in Salmonella typhimurium TA1535 harboring pSK1002 assessed as umu gene induction at 0.008 mg/ml in absence of Sprague-Dawley rat liver S9 fraction after by SOS/umu assay relative to control; format: toxicity, organism-based; details: salmonella enterica subsp. enterica serovar typhimurium, read-out: FC
[26] = Genotoxicity in Salmonella typhimurium TA1535 harboring pSK1002 assessed as survival at 0.031 mg/ml in presence of Sprague-Dawley rat liver S9 fraction after by SOS/umu assay relative to control; format: toxicity, organism-based; details: salmonella enterica subsp. enterica serovar typhimurium, read-out: Survival
[27] = Genotoxicity in Salmonella typhimurium TA1535 harboring pSK1002 assessed as umu gene induction at 0.031 mg/ml in presence of Sprague-Dawley rat liver S9 fraction after by SOS/umu assay relative to control; format: toxicity, organism-based; details: salmonella enterica subsp. enterica serovar typhimurium, read-out: FC
[28] = Genotoxicity in Salmonella typhimurium TA1535 harboring pSK1002 assessed as umu gene induction at 0.002 mg/ml in presence of Sprague-Dawley rat liver S9 fraction after by SOS/umu assay relative to control; format: toxicity, organism-based; details: salmonella enterica subsp. enterica serovar typhimurium, read-out: FC
[29] = Genotoxicity in Salmonella typhimurium TA1535 harboring pSK1002 assessed as survival at 0.016 mg/ml in absence of Sprague-Dawley rat liver S9 fraction after by SOS/umu assay relative to control; format: toxicity, organism-based; details: salmonella enterica subsp. enterica serovar typhimurium, read-out: Survival
[30] = Genotoxicity in Salmonella typhimurium TA1535 harboring pSK1002 assessed as survival at 0.001 mg/ml in absence of Sprague-Dawley rat liver S9 fraction after by SOS/umu assay relative to control; format: toxicity, organism-based; details: salmonella enterica subsp. enterica serovar typhimurium, read-out: Survival

Row | SMILES | fold induction at 0.016 mg/ml [1] | viability at 0.004 mg/ml [2] | fold induction at 0.004 mg/ml [3] | fold induction at 0.004 mg/ml [4] | viability at 0.001 mg/ml [5] | viability at 0.063 mg/ml [6] | viability at 0.002 mg/ml [7] | fold induction at 0.001 mg/ml [8] | fold induction at 0.016 mg/ml [9] | IC50 [10] | fold induction at 0.125 mg/ml [11] | viability at 0.008 mg/ml [12] | fold induction at 0.063 mg/ml [13] | fold induction at 0.002 mg/ml [14] | viability at 0.016 mg/ml [15] | fold induction at 0.001 mg/ml [16] | fold induction at 0.008 mg/ml [17] | viability at 0.004 mg/ml [18] | viability at 0.008 mg/ml [19] | viability at 0.002 mg/ml [20] | also measured
1 | OC(CCN1CCN(c2ccc(F)cc2)CC1)c1ccc(F)c2ccccc12 (stereo not given) | 0.7 | 87.9% | 0.8 | 0.8 | 101% | 112% | 100% | 0.9 | 0.9 | 430 nM | 0.7 | 122% | 0.5 | 0.7 | 72.4% | 0.7 | 0.7 | 95.6% | 98.7% | 110% | fold induction at 0.063 mg/ml [21]: 0.5; viability at 0.125 mg/ml [22]: 56.2%; IC50 [23]: 4050 nM; viability at 0.125 mg/ml [24]: 59.6%; fold induction at 0.008 mg/ml [25]: 0.5; viability at 0.031 mg/ml [26]: 140%; fold induction at 0.031 mg/ml [27]: 0.5; fold induction at 0.002 mg/ml [28]: 0.8; viability at 0.016 mg/ml [29]: 85.4%; viability at 0.001 mg/ml [30]: 111%
2 | OC(CCN1CCN(c2ccccc2C(F)(F)F)CC1)c1ccc(F)cc1 (stereo not given) | 0.8 | 107% | 1.1 | 0.9 | 84.6% | 89% | 90.4% | 1.1 | 0.9 | 1010 nM | 1.2 | 98.3% | 1.3 | 0.8 | 87.9% | 0.9 | 1 | 92.9% | 96.1% | 110% | fold induction at 0.063 mg/ml [21]: 0.8; viability at 0.125 mg/ml [22]: 25.4%; IC50 [23]: 1690 nM; viability at 0.125 mg/ml [24]: 21.3%; fold induction at 0.008 mg/ml [25]: 0.8; viability at 0.031 mg/ml [26]: 86.7%; fold induction at 0.031 mg/ml [27]: 1; fold induction at 0.002 mg/ml [28]: 1; viability at 0.016 mg/ml [29]: 99.8%; viability at 0.001 mg/ml [30]: 111%
